Reference: PMC9894006 (Journal of Insect Science, 2023)
Several values for one entry are separate records, joined by “and”; a condition that tells them apart may be missing. Identical values can stand only once.

Columns and labels:
recombinant BodoOBP10 [1] = molecular target: T1, recombinant BodoOBP10 (Bradysia odoriphaga, UniProt A0A2S0X9G4); assay: Competitive fluorescence binding assay with 1-NPN as reporter; settings: competitive dissociation constant from IC50, 1-NPN reporter
T1 sequence (A0A2S0X9G4 20-144): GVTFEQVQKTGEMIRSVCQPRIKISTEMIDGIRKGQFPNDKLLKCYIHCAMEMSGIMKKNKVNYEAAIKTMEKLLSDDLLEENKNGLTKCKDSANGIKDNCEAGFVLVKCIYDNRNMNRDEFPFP
Method in brief: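 Refolded, Ni-purified, tag-cleaved BodoOBP10 (2 µM stock, 20 mM Tris-HCl pH 7.4) was titrated with test compounds (1 mM methanol stocks) displacing the 1-NPN reporter. Ex 337 nm, em 350–500 nm. IC50 is the ligand concentration halving initial fluorescence. Ki = [IC50]/(1 + [1-NPN]/K1-NPN), using free 1-NPN and the protein/1-NPN dissociation constant. Triplicate means.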

male B. odoriphaga = settings: ref Li et al. 2008; cited from earlier work
recombinant BodoOBP10 [2] = molecular target: T1, recombinant BodoOBP10; assay: Binding curve of the fluorescence reporter 1-NPN
Method in brief: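 Recombinant BodoOBP10 was expressed in E. coli BL21(DE3) from pBM30 with 0.5 mM IPTG for 12 h at 28°C. Inclusion bodies were solubilised in 50 mM Tris pH 6.8 with 0.2% Triton X-100 and 6 M guanidine HCl. Protein was Ni-affinity purified and the His tag removed by enterokinase. Protein stock was 2 µM in 20 mM Tris-HCl pH 7.4; 1-NPN stock was 1 mM in methanol. Ex 337 nm, em 350–500 nm, 10-nm slit; triplicate means.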

[3] = tested on: antennae of B. odoriphaga adult females; assay: Electroantennogram; design: species or system Bradysia odoriphaga; settings: odorant at 10 μg/μL, adult females 12 h after emergence
Method in brief: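 30 nL of 6 μg/μL dsOBP10 or dsGFP was injected into one-day-old pupal abdomens; knockdown was checked by RT-qPCR in triplicate. Antennae of females 12 h post-emergence were detached, base on reference and tip on recording glass electrodes. Stimulus was 10 μl of a 10 μg/μL sulfur volatile on filter paper, pipetted after 10 s. Hexane control was given before and after. Ten replicates; one-way ANOVA with Tukey, means ± SE.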

[4] = tested on: antennae of adult B. odoriphaga; settings: ref Yang et al. 2019; cited from earlier work
B. odoriphaga females = settings: ref Yang et al. 2019; cited from earlier work

In the case of `CCCCCCCCCCCCCCCCC` [n- Heptadecane, n-Heptadecane], the Ki (recombinant BodoOBP10 [1]) is given as over 50 µM and the “behavioral responses in male B. odoriphaga” value (male B. odoriphaga) is given as “can lead to behavioral responses”.

Work on `c1ccc(Nc2cccc3ccccc23)cc1` [1-NPN, N-phenyl-1-naphthylamine] yielded a Ki (recombinant BodoOBP10 [2]) of 0.78 µM.

With `C=CCSSCC=C` [Diallyl disulfide] the Ki (recombinant BodoOBP10 [1]) was 8.01 µM and < 10 µM, the “EAG response in dsOBP10-injected insects compared with control (dsGFP-injected)” value [3] was “significantly reduced” and the “EAG response in dsOBP10-injected insects compared with control (dsGFP-injected)” value ([3]; listed as diallyl disulﬁde) was “reduced”. For the same compound, the “EAG responses / antennal preference of B. odoriphaga adults” value [4] was “stimulate the EAG responses” and the female oviposition (B. odoriphaga females) was “stimulate female oviposition”.
